Source: PubChem BioAssay
ERp5 block – inhibitors of human ERp5; Q15084; ERp5 insulin aggregation, absorbance 650 nm, 90 min; inhibition, % at 9.99 µM; 350,000 tested, 0.05% active;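 active = mean replicate inhibition above about 25%, with every replicate also reaching it, limit read from the data, passing the limit was not always enough; inconclusive = only one of those two criteria met; inactive = neither criterion met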
Target sequence (Q15084 whole entry, looked up): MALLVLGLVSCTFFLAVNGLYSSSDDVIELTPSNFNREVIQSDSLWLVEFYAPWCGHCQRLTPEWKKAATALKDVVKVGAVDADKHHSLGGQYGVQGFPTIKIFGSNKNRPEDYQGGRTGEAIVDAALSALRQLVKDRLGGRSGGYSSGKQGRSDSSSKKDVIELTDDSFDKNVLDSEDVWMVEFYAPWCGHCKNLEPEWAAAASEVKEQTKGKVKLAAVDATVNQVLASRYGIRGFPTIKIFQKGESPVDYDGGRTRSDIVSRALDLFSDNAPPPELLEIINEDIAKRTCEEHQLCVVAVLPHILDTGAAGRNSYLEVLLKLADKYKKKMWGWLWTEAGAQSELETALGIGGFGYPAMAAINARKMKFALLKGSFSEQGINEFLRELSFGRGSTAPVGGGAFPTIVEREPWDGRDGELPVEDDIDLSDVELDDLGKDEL
DENV2 CPE rescue – protects cells from dengue virus 2 cytopathic effect. DENV2-infected cells, cytopathic effect rescue, plate reader. CPE inhibition, % at 9.99 µM. 350,000 tested, 1.7% active; in the data active = CPE inhibition above about 20%, passing the limit was not always enough; inconclusive = no clear call, values can overlap the other calls; tested in BHK-21 cells
PDI inh – PDI (human) enzyme inhibition; 350,000 tested, 0.052% active; P07237; inhibition, % at 10 µM; PDI insulin aggregation turbidity, A650, 90 min;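 active = mean inhibition across replicates of 30% or more, whatever share of single replicates reach that level; inconclusive = mean inhibition below 30% while every single replicate reaches 30%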
Statin myotox sup – suppressors of simvastatin-induced myotoxicity in C2C12 myotubes. AID 602340. ATP luminescence, 48 h; scaled: DMSO 0, geranylgeraniol control 100. rescue of ATP level, % at 7.49 µM. 330,000 tested, 0.78% active;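 active = mean ATP rescue above about 67%, or every replicate alone reaching that limit, limit read from the data, passing the limit was not always enough; inconclusive = no clear call, values can overlap the other calls; inactive = mean under the limit and some replicate under it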;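 note: myotubes were challenged with 10 µM simvastatin during compound exposure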
Cneo AK release – Cryptococcus neoformans lysis via adenylate kinase release; C. neoformans lysis, adenylate kinase release luminescence, 4 h; normalised: neutral wells 0, clomiphene wells 100; lysis activity, % at 15 µM; 360,000 tested, 0.2% active; AID 651654;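 active = mean lysis activity across replicates of at least 80%, whatever share of replicates individually reach that level; inactive = mean lysis activity below 80%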
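Material – Cryptococcus neoformans yeast cells · Quantity – 5 × 10^6 yeast cells/mL · Buffer or medium – YPD medium · Compound – single dose · Timing – 4 h static compound exposure, 37 °C, read 1 h post-reagent · Signal – adenylate kinase release luminescence · Read-out basis – lysis from increased AK signal · Benchmarks – Clomiphene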
CFTR F508del cor – correctors of CFTR F508del function in bronchial epithelial cells; CFBE cells, YFP halide quenching; stimulated with forskolin plus potentiator P3; % fluorescence drop versus neutral controls; activity (quench increase), % at 7.58 µM; 350,000 tested, 0.36% active; AID 720511;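 active = mean added fluorescence quench of at least 8% versus neutral control, with both replicates also reaching 8%; inconclusive = only one of the mean or replicate conditions met; inactive = mean below 8% and not both replicates reaching 8%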;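 note: cells transiently co-express mutant CFTR-F508del with the halide-sensitive YFP; corrector assay measuring rescue of mutant channel to the surface after 24 h compound exposure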
A number is an active result; – = inactive; ? = inconclusive; · = not tested or not shown; ! = a repeat was not active. Sampled rows, rich in hits. Any-hit rate of the full collection: about 2.3%.

SMILES | ERp5 block | DENV2 CPE rescue | PDI inh | Statin myotox sup | Cneo AK release | CFTR F508del cor
COCC(=O)Nc1ccc2c(c1)OC[C@H](C)N(CC1CC1)C[C@H](C)[C@H](OC)CN(C)C2=O | – | ? | · | – | – | –
C[C@@H]1CN([C@H](C)CO)C(=O)c2cc(NC(=O)Nc3ccc(C(F)(F)F)cc3)ccc2O[C@H]1CN(C)Cc1ccncc1 | – | 33 | · | – | – | –
C[C@@H]1CN([C@H](C)CO)C(=O)c2cc(-c3ccc(C#N)cc3)cnc2O[C@@H]1CN(C)Cc1cccnc1 | – | – | · | – | – | –
C[C@H]1CN([C@@H](C)CO)C(=O)c2cc(C#CCN(C)C)cnc2O[C@@H]1CN(C)C(=O)Nc1cccc(F)c1 | – | – | · | – | 113 | –
CNC[C@@H]1OCCCC[C@H](C)Oc2ccc(NC(=O)CCC(F)(F)F)cc2C(=O)N([C@@H](C)CO)C[C@H]1C | – | – | · | – | – | –
COc1ccc(S(=O)(=O)N(C)C[C@H]2Oc3c(NS(=O)(=O)c4ccccc4)cccc3C(=O)N([C@H](C)CO)C[C@H]2C)cc1 | – | – | · | – | – | –
O=C(Nc1ccc(NC(=O)c2ccco2)nc1)c1ccco1 | – | – | – | · | · | –
COc1ccccc1Nc1ncnc2c1c(C)c(C)n2CCCN(C)C | – | 42 | – | – | – | –
N#Cc1cccnc1N1CCC(C(N)=O)CC1 | – | – | – | · | · | –
CCN(CC)S(=O)(=O)c1ccc(N2CCOCC2)c(NC(=O)c2cc(C)cc(C)c2)c1 | · | · | – | · | – | ·
Nc1ccc(S(=O)(=O)Nc2cnc3ccccc3n2)cc1 | ? | – | – | – | – | 11!
C[C@@H]1CN([C@@H](C)CO)C(=O)c2cc(NC(=O)C3CCCCC3)ccc2O[C@@H](C)CCCCO[C@@H]1CN(C)C(=O)NC1CCCCC1 | – | · | · | – | 97 | –
CCOC(=O)c1nn(-c2cccc(Cl)c2)c(C)c1C(C)=O | · | · | – | 123 | – | ·
COc1ccccc1NC(=O)CSc1ccc(-c2ccccn2)nn1 | – | – | – | – | – | 8.1
COc1ccc(S(=O)(=O)Nc2ccc3c(c2)CC(=O)N([C@H](C)CO)C[C@@H](C)[C@H](CN(C)S(=O)(=O)c2ccc(F)cc2)O3)cc1 | · | 43 | · | – | – | –
N=c1c2c(ncn1Cc1ccco1)Oc1cc(O)ccc1C2c1ccccc1 (stereo not drawn) | – | – | – | · | – | –
Cc1cccc(C)c1Cn1c(C)c(C(=O)NCc2ccc(C#N)cc2)sc1=O | – | – | – | – | – | –
COc1ccc(C(=O)C[C@@H]2OC[C@H](C)N2S(=O)(=O)c2ccc(C)cc2)cc1OC | – | 57 | · | · | · | –
COc1ccc(NC(=O)N(C)C[C@H]2OCCCC[C@H](C)Oc3ccc(NC(=O)Nc4c(C)noc4C)cc3C(=O)N([C@@H](C)CO)C[C@@H]2C)cc1 | – | – | · | – | – | –
O=C(O)C/C(=C\c1cccc(NC(=O)c2ccccc2Cl)c1)c1nc2ccccc2s1 | – | – | – | – | 112.4 | –
C[C@@H]1CN([C@H](C)CO)C(=O)c2cc(N(C)C)ccc2O[C@@H](C)CCCCO[C@H]1CN(C)C(=O)c1ccccc1 | – | – | · | – | – | –
CC(=O)N1CCCCN2[C@@H](CO)[C@@H](c3ccc(C#Cc4ccccc4F)cc3)[C@@H]2C1 | – | 59 | · | · | – | –
C[C@@H]1CCCCO[C@H](CN(C)C(=O)Nc2ccc3c(c2)OCO3)[C@H](C)CN([C@@H](C)CO)C(=O)c2cc(NC(=O)NC3CCCCC3)ccc2O1 | · | · | · | · | – | –
CCCN[C@@H]1C(=O)N2C(C(=O)OCCC)=C(C)CS[C@H]12 | – | 72 | – | – | – | –
CN1C(=O)c2cc(NC(=O)c3cccs3)ccc2OC[C@@H]2O[C@@H](CC(=O)NCC(F)(F)F)CC[C@H]21 | – | – | · | – | – | –
SMILES | ERp5 block | DENV2 CPE rescue | PDI inh | Statin myotox sup | Cneo AK release | CFTR F508del cor
CN1C(c2ccccc2)CCOS1(=O)=O (stereo not drawn) | – | 47 | – | – | – | –
C/C=C/c1ccc([C@@H]2[C@H](CO)N(C(=O)c3cnccn3)C23CN(C(=O)C2CCC2)C3)cc1 | – | – | · | · | · | –
Cc1ccccc1S(=O)(=O)N1C[C@@H]2N[C@H](C1)C2c1ccc(-c2cccc(C#N)c2)cc1 (stereo partly drawn) | · | ? | · | · | · | 8.4!
CCC(=O)N1CCCCN2[C@H](C1)[C@H](c1ccc(C#Cc3cccnc3)cc1)[C@@H]2CO | – | 28.0 | · | – | – | –
C[C@@H]1CN([C@@H](C)CO)C(=O)c2cc(NC(=O)C3CCCCC3)ccc2O[C@@H]1CN(C)Cc1ccc(C(F)(F)F)cc1 | – | ? | · | · | – | –
COCC#Cc1ccc2c(c1)O[C@@H](CN(C)Cc1ccccc1)[C@@H](C)CN([C@@H](C)CO)S2(=O)=O | – | – | · | – | – | –
Cc1c(N(C)C)nc2ccccc2c1N | · | · | – | – | – | ·
COc1ccc2c3c(n(C)c2c1)[C@@H](CO)N(CC1CC1)CC31CN(C(=O)c2ccc(F)cc2)C1 | · | ? | · | · | · | –
C[C@@H]1CN([C@@H](C)CO)C(=O)c2cc(NC(=O)NC3CCCCC3)ccc2O[C@@H](C)CCCCO[C@H]1CN(C)S(=O)(=O)c1cccs1 | · | – | · | · | – | –
COc1ccccc1S(=O)(=O)N[C@@H]1CC[C@@H](CCNC(=O)C2CCCCC2)O[C@H]1CO | – | – | · | – | – | –
COc1ccc2c3c(n(C)c2c1)[C@@H](CO)N(Cc1cccc(Cl)c1)CC31CN(C(C)=O)C1 | – | – | · | · | · | –
CO[C@H]1CN(C)C(=O)c2cc(NC(=O)c3ccc(Oc4ccccc4)cc3)ccc2OC[C@@H](C)NC[C@H]1C | – | 25.8 | · | – | – | –
Nc1ccc(S(=O)(=O)Nc2cnc3c(Cl)cccc3n2)cc1 | – | – | – | · | · | –
